Calls of active or inactive are those of the source. The rule behind the calls is not given here.
What was measured:
MIA PaCa-2 = experiment: Antiproliferative activity against human MIA PaCa-2 cells measured after 48 hrs by MTS assay; format: functional, cell-based
Summary of the method: (§1)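 Cells were exposed to a dose range of inhibitor for 48 h, and viability was read by MTS assay in triplicate. GI50 was taken as the concentration giving 50% growth inhibition, averaged from three independent experiments. A375 was cultured in RPMI-1640 with Glutamax. A549 and NCI-H157 were kept in RPMI-1640, and MIA PaCa-2 and U87-MG in DMEM.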

[1] = target: T1, Signal transducer and activator of transcription 3 (Homo sapiens, UniProt P40763); experiment: Inhibition of STAT3 phosphorylation at S727 residues in human A549 cells at 25 uM after 12 hrs by Western blotting analysis; format: cell-based
T1 sequence (P40763 whole entry): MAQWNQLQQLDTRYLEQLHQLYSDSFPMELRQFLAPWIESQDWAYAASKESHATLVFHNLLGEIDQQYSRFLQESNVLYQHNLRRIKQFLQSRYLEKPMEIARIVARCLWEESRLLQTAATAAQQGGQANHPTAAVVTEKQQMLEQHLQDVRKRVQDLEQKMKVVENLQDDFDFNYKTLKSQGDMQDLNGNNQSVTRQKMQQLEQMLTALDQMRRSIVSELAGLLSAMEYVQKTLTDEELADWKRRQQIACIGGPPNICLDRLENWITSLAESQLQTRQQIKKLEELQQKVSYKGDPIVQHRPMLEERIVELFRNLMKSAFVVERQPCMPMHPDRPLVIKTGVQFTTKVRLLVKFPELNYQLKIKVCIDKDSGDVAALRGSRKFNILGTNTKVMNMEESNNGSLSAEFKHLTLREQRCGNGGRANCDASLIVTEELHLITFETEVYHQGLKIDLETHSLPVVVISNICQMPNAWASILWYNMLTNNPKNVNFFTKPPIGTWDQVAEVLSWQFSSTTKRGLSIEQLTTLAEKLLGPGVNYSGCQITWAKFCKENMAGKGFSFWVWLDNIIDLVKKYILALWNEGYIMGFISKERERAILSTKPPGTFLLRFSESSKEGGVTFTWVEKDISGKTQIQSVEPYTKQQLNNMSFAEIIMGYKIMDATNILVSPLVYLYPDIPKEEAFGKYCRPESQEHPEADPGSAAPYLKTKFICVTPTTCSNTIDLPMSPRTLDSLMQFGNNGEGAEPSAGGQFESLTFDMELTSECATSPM
Summary of the method: (§2)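 Cells lysed in M-PER after 12 h drug exposure (overnight per text); 60 µg total protein run on 10% SDS-PAGE, transferred to PVDF, probed overnight at 4 °C with phospho-specific antibodies. Panel lines (U87-MG, MDA-MB-468, MIA PaCa-2, NCI-H157, A549) given 25 µM; A375 given 0, 5, 10, 25 µM. Actin and/or vinculin loading controls.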

[2] = target: Proto-oncogene tyrosine-protein kinase Src (Homo sapiens) (UniProt P12931); experiment: Inhibition of SRC phosphorylation in human MDA-MB-468 cells at 25 uM after 12 hrs by Western blotting analysis; format: cell-based; summary of the method: as §2
Sequence of Proto-oncogene tyrosine-protein kinase Src (Homo sapiens) (P12931 2-536 limits assumed): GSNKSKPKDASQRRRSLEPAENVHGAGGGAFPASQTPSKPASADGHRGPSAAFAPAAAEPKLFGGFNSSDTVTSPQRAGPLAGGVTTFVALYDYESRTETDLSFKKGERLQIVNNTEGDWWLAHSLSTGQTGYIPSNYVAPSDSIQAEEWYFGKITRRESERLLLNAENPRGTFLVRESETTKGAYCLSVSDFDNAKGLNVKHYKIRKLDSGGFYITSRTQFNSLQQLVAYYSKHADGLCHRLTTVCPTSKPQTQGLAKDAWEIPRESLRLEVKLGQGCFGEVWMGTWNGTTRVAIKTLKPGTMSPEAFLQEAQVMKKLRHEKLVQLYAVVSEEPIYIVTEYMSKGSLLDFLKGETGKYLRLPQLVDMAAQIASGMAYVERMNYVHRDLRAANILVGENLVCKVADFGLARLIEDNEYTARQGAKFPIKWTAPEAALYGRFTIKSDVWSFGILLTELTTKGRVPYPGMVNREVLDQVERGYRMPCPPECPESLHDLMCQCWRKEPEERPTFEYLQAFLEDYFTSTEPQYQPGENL

[3] = target: T1, Signal transducer and activator of transcription 3; experiment: Inhibition of STAT3 phosphorylation at Y705 residues in human MDA-MB-468 cells at 25 uM after 12 hrs by Western blotting analysis; format: cell-based; summary of the method: as §2
T47D = experiment: Anticancer activity against human T47D cells assessed as cell growth inhibition at 10 uM measured after 48 hrs by SRB assay relative to control; format: functional; conditions: read-out: GI
Summary of the method: (§3)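 NCI 60-cell-line screen. Cells in RPMI with 5% FBS were plated at 5,000–40,000 cells/well by doubling time and preincubated 24 h at 37 °C. Compound was added at a single 10 µM for 48 h, then cells were fixed with cold TCA (10% final) and stained with 0.4% SRB. Absorbance at 515 nm gave percent growth versus untreated control and time-zero cells.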

UACC-62 = experiment: Anticancer activity against human UACC-62 cells assessed as cell growth inhibition at 10 uM measured after 48 hrs by SRB assay relative to control; format: functional; conditions: read-out: GI; summary of the method: as §3
MEL1617 [4] = experiment: Antiproliferative activity against human SB-590885-resistant MEL1617 cells assessed as reduction in cell viability measured after 48 hrs by MTS assay; format: functional, cell-based
Summary of the method: (§4)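 Melanoma lines were grown in RPMI-1640 with Glutamax at 37 °C and 5% CO2. The resistant 451 Lu-R and MEL 1617-R sublines were maintained with 1 µM PLX4720. Cells were incubated with vehicle or inhibitor over a dose range, and viability was read by MTS assay in triplicate.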

[5] = target: T1, Signal transducer and activator of transcription 3; experiment: Inhibition of STAT3 phosphorylation at Y705 residues in human U-87 MG cells at 25 uM after 12 hrs by Western blotting analysis; format: cell-based; summary of the method: as §2
[6] = target: Tyrosine-protein kinase JAK2 (Homo sapiens) (UniProt O60674); experiment: Inhibition of JAK2 phosphorylation in human U-87 MG cells at 25 uM after 12 hrs by Western blotting analysis; format: cell-based; summary of the method: as §2
Sequence of Tyrosine-protein kinase JAK2 (Homo sapiens) (O60674 whole entry): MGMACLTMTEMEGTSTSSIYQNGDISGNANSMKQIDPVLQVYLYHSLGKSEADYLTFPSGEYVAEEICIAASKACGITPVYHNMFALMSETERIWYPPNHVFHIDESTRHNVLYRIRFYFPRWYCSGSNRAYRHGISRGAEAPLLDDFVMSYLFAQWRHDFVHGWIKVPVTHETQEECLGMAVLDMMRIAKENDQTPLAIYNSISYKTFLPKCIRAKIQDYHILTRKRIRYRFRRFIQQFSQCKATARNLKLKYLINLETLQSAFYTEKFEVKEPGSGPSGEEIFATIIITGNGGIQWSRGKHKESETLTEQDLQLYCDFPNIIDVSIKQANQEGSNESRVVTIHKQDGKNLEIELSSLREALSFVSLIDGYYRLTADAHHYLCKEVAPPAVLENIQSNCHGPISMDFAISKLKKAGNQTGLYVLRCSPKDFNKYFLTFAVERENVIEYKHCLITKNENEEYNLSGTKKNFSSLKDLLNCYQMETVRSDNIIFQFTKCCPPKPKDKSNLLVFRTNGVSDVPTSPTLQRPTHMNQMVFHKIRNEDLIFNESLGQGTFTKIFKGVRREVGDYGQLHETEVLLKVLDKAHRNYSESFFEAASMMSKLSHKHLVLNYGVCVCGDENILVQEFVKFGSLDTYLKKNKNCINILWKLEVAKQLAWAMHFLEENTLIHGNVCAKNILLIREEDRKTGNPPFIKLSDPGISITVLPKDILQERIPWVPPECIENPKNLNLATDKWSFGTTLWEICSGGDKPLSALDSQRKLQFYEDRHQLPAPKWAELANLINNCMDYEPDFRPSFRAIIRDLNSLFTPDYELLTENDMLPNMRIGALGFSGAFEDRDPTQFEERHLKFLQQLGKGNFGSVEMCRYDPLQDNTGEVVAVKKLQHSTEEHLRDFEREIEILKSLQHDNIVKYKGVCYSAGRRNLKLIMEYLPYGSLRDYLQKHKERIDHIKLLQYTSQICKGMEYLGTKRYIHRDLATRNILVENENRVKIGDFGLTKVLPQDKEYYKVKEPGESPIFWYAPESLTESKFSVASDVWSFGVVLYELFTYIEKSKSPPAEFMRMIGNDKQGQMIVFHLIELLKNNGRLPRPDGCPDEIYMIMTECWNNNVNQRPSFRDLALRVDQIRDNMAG

[7] = target: Tyrosine-protein kinase JAK2 (Homo sapiens) (UniProt O60674); experiment: Inhibition of JAK2 phosphorylation in human MIA PaCa-2 cells at 25 uM after 12 hrs by Western blotting analysis; format: cell-based; summary of the method: as §2
[8] = target: T1, Signal transducer and activator of transcription 3; experiment: Inhibition of IL-6 induced STAT3 activation in human A-375 cells preincubated for overnight followed by IL-6 addition and measured after 30 mins by Western blot analysis; format: cell-based
Summary of the method: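 A375 cells were held overnight in serum-free medium with inhibitor doses, then stimulated in full medium with 25 ng/mL IL-6 for 30 min. Lysates were immunoblotted for STAT3 pY705/pS727 and Cyclin D1.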

MCF7 = experiment: Anticancer activity against human MCF7 cells assessed as cell growth inhibition at 10 uM measured after 48 hrs by SRB assay relative to control; format: functional; conditions: read-out: GI; summary of the method: as §3
451Lu [9] = experiment: Induction of apoptosis in human SB-590885-resistant 451Lu cells assessed as increase in cleaved PARP expression measured after 12 hrs by Western blot analysis; format: functional
Summary of the method: (§5)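 Sensitive and resistant 451 Lu cells were exposed to a dose range for 12 h before lysis. PARP, cleaved PARP and caspase-7 were detected by western blot against a vinculin loading control; repeated twice.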

[10] = target: T1, Signal transducer and activator of transcription 3; experiment: Inhibition of STAT3 phosphorylation at Y705 residues in human MIA PaCa-2 cells at 25 uM after 12 hrs by Western blotting analysis; format: cell-based; summary of the method: as §2
451Lu [11] = experiment: Antiproliferative activity against human SB-590885-sensitive 451Lu cells assessed as reduction in cell viability measured after 48 hrs by MTS assay; format: functional; summary of the method: as §4
451Lu [12] = experiment: Antiproliferative activity against human SB-590885-resistant 451Lu cells assessed as reduction in cell viability measured after 48 hrs by MTS assay; format: functional; summary of the method: as §4
451Lu [13] = experiment: Induction of apoptosis in human SB-590885-sensitive 451Lu cells assessed as increase in cleaved PARP expression measured after 12 hrs by Western blot analysis; format: functional; summary of the method: as §5
451Lu [14] = experiment: Induction of apoptosis in human SB-590885-resistant 451Lu cells assessed as increase in caspase-3/7 activation incubated for 45 to 60 hrs by IncuCyte Caspase-3/7 reagent based assay; format: functional; conditions: time 45-60 hrs
Summary of the method: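 451 Lu-R cells (2000/well) were allowed to adhere for 24 h, then treated with a dose range in full medium containing IncuCyte Caspase-3/7 reagent. Wells were imaged over time with a ×10 objective. Apoptotic cell counts were normalized to percent confluence at the final time point; SEM, n = 3–4.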

A-375 [15] = experiment: Antiproliferative activity against human A-375 cells measured after 48 hrs by MTS assay; format: functional, cell-based; summary of the method: as §1
[16] = target: Proto-oncogene tyrosine-protein kinase Src (Homo sapiens) (UniProt P12931); experiment: Inhibition of SRC phosphorylation in human U-87 MG cells at 25 uM after 12 hrs by Western blotting analysis; format: cell-based; summary of the method: as §2
U-87 MG = experiment: Antiproliferative activity against human U-87 MG cells measured after 48 hrs by MTS assay; format: functional, cell-based; conditions: U-87MG ATCC; summary of the method: as §1
MEL1617 [17] = experiment: Antiproliferative activity against human SB-590885-sensitive MEL1617 cells assessed as reduction in cell viability measured after 48 hrs by MTS assay; format: functional, cell-based; summary of the method: as §4
MEL1617 [18] = experiment: Antiproliferative activity against human MEL1617 cells measured after 48 hrs by MTS assay; format: functional, cell-based; summary of the method: as §1
A-375 [19] = experiment: Cell cycle arrest in human A-375 cells assessed as increase in accumulation at G1-phase measured after 24 hrs by […]; format: functional, cell-based; conditions: dose 10-25 µM
[20] = target: T1, Signal transducer and activator of transcription 3; experiment: Inhibition of STAT3 phosphorylation at Y705 residues in human A-375 cells at 5 to 10 uM after 12 hrs by Western blotting analysis; format: cell-based; conditions: dose 5-10 µM; summary of the method: as §2
451Lu [21] = experiment: Induction of apoptosis in human SB-590885-sensitive 451Lu cells assessed as increase in cleaved caspase-7 expression measured after 12 hrs by Western blot analysis; format: functional; summary of the method: as §5
A549 = experiment: Antiproliferative activity against human A549 cells measured after 48 hrs by MTS assay; format: functional, cell-based; summary of the method: as §1
UO-31 = experiment: Anticancer activity against human UO-31 cells assessed as cell growth inhibition at 10 uM measured after 48 hrs by SRB assay relative to control; format: functional; conditions: read-out: GI; summary of the method: as §3
[22] = target: T1, Signal transducer and activator of transcription 3; experiment: Inhibition of STAT3 phosphorylation at S727 residues in human A-375 cells at 10 to 25 uM after 12 hrs by Western blotting analysis; format: cell-based; conditions: dose 10-25 µM; summary of the method: as §2

SMILES: C=CCn1c(SCC(=O)Nc2ccc(/C(C)=N\O)cc2)nnc1-c1cc(-c2ccccc2)nc2ccccc12
- Activity (MIA PaCa-2): Active
- inhibition [1]: Active
- inhibition [2]: inactive
- inhibition [3]: Active
- inhibition of growth at 10 µM (T47D): 76%
- inhibition of growth at 10 µM (UACC-62): 76%
- Activity (MEL1617 [4]): Dose-dependent effect
- inhibition [5]: Active
- inhibition [6]: inactive
- inhibition [7]: inactive
- inhibition [8]: Dose-dependent effect
- inhibition of growth at 10 µM (MCF7): 76%
- Activity (451Lu [9]): Dose-dependent effect
- inhibition [10]: Active
- Activity (451Lu [11]): Dose-dependent effect
- Activity (451Lu [12]): Dose-dependent effect
- Activity (451Lu [13]): Dose-dependent effect
- Activity (451Lu [14]): Dose-dependent effect
- Activity (A-375 [15]): Active
- inhibition [16]: inactive
- Activity (U-87 MG): Active
- Activity (MEL1617 [17]): Dose-dependent effect
- Activity (MEL1617 [18]): Active
- Activity (A-375 [19]): Dose-dependent effect
- inhibition [20]: Active
- Activity (451Lu [21]): Dose-dependent effect
- Activity (A549): Active

SMILES: C=CCn1c(SCC(=O)Nc2ccc(/C(C)=N\O)cc2)nnc1-c1cc(-c2ccc(Cl)cc2)nc2ccccc12
- inhibition of growth at 10 µM (UO-31): 100%
- inhibition [22]: Active
- Activity (A-375 [19]): Dose-dependent effect

Source: ChEMBL document CHEMBL4715843, “NO-releasing STAT3 inhibitors suppress BRAF-mutant melanoma growth” (Eur J Med Chem, 2020)
